Reference: ChEMBL document CHEMBL1152612, “Ursolic acid derivatives induce cell cycle arrest and apoptosis in NTUB1 cells associated with reactive oxygen species” (Bioorg Med Chem, 2009)
Active and inactive are the calls of the source. The calls are words filed in the database; no cut-off is given here.

Assays:
PC-3 = experiment: Cytotoxicity against human PC3 cells at 50 uM after 72 hrs by MTT assay; format: functional, cell-based
In short: (§1)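 Cells grown in RPMI 1640 with 10% FBS, penicillin/streptomycin and 2 mM L-glutamine at 37 °C under 5% CO₂. Seeded 1800 cells/well, left overnight, then given graded compound concentrations for 72 h; compounds diluted from DMSO, 0.1% DMSO in medium and in controls. MTT 2 mg/mL in PBS for 3 h, formazan dissolved in DMSO, absorbance 540 nm. Viability given as % of control; IC50 by median-effect analysis, mean ± SD.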

[1] = Induction of apoptosis in human NTUB1 cells assessed as accumulation at subG1 phase at 10 uM after 24 hrs using propidium iodide staining by flow cytometry; format: functional
In short: (§2)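 NTUB1 cells plated at 8 × 10⁵ per 10 cm dish and exposed to compound for 24 or 48 h; untreated controls got medium alone. Cells trypsinized, PBS-washed and fixed overnight in ice-cold MeOH at −20 °C, then stained with 50 µg/mL propidium iodide plus RNase A. DNA content was read by flow cytometry, with apoptosis taken as sub-G1 accumulation. Three independent experiments.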

[2] = Cell cycle arrest in human NTUB1 cells assessed as accumulation at G1 phase at 20 uM after 48 hrs using propidium iodide staining by flow cytometry; format: functional, cell-based; in short: as §2
[3] = Cell cycle arrest in human NTUB1 cells assessed as accumulation at G1 phase at 40 uM after 24 hrs using propidium iodide staining by flow cytometry; format: functional, cell-based; in short: as §2
[4] = Cell cycle arrest in human NTUB1 cells assessed as accumulation at G1 phase at 40 uM after 48 hrs using propidium iodide staining by flow cytometry; format: functional, cell-based; in short: as §2
[5] = Cell cycle arrest in human NTUB1 cells assessed as accumulation at S phase at 40 uM after 48 hrs using propidium iodide staining by flow cytometry; format: functional, cell-based; in short: as §2
NTUB1 [6] = experiment: Increase in intracellular reactive oxygen species level in human NTUB1 cells at 40 uM after 24 hrs by DCFH-DA staining; format: functional, cell-based
In short: (§3)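 NTUB1 cells treated for 24 or 48 h, with or without 1 mM N-acetylcysteine. DCFH-DA (10 µM) added 30 min before harvest; cells then trypsinized, PBS-washed, and DCF green fluorescence read at once by flow cytometry through a 525 nm band-pass filter. Three independent experiments.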

[7] = Cytotoxicity against human NTUB1 cells after 72 hrs by MTT assay; format: functional, cell-based; settings: NTUB1, 72 h; in short: as §1
NTUB1 [8] = experiment: Increase in intracellular reactive oxygen species level in human NTUB1 cells at 40 uM after 24 hrs in presence of 1 mM N-acetyl-cysteine by DCFH-DA staining; format: functional, cell-based; in short: as §3
[9] = Cell cycle arrest in human NTUB1 cells assessed as accumulation at S phase at 20 uM after 24 hrs using propidium iodide staining by flow cytometry; format: functional, cell-based; in short: as §2
NTUB1 [10] = experiment: Increase in intracellular reactive oxygen species level in human NTUB1 cells at 40 uM after 48 hrs in presence of 1 mM N-acetyl-cysteine by DCFH-DA staining; format: functional, cell-based; in short: as §3
[11] = Cell cycle arrest in human NTUB1 cells assessed as accumulation at G2/M phase at 20 uM after 24 hrs using propidium iodide staining by flow cytometry; format: functional, cell-based; in short: as §2
A549 = experiment: Cytotoxicity against human A549 cells at 50 uM after 72 hrs by MTT assay; format: functional, cell-based; in short: as §1
NTUB1 [12] = experiment: Increase in intracellular reactive oxygen species level in human NTUB1 cells at 40 uM after 48 hrs by DCFH-DA staining; format: functional, cell-based; in short: as §3
[13] = Induction of apoptosis in human NTUB1 cells assessed as accumulation at subG1 phase at 20 uM after 24 hrs using propidium iodide staining by flow cytometry; format: functional; in short: as §2
[14] = Induction of apoptosis in human NTUB1 cells assessed as accumulation at subG1 phase at 40 uM after 24 hrs using propidium iodide staining by flow cytometry; format: functional; in short: as §2
[15] = Cell cycle arrest in human NTUB1 cells assessed as accumulation at S phase at 40 uM after 24 hrs using propidium iodide staining by flow cytometry; format: functional, cell-based; in short: as §2
[16] = Cell cycle arrest in human NTUB1 cells assessed as accumulation at G2/M phase at 20 uM after 48 hrs using propidium iodide staining by flow cytometry; format: functional, cell-based; in short: as §2
NTUB1 [17] = experiment: Increase in intracellular reactive oxygen species level in human NTUB1 cells at 20 uM after 48 hrs in presence of 1 mM N-acetyl-cysteine by DCFH-DA staining; format: functional, cell-based; in short: as §3
[18] = Cell cycle arrest in human NTUB1 cells assessed as accumulation at G1 phase at 10 uM after 24 hrs using propidium iodide staining by flow cytometry; format: functional, cell-based; in short: as §2
NTUB1 [19] = experiment: Increase in intracellular reactive oxygen species level in human NTUB1 cells at 20 uM after 48 hrs by DCFH-DA staining; format: functional, cell-based; in short: as §3
[20] = Cell cycle arrest in human NTUB1 cells assessed as accumulation at S phase at 20 uM after 48 hrs using propidium iodide staining by flow cytometry; format: functional, cell-based; in short: as §2
[21] = Cell cycle arrest in human NTUB1 cells assessed as accumulation at S phase at 10 uM after 24 hrs using propidium iodide staining by flow cytometry; format: functional, cell-based; in short: as §2
[22] = Induction of apoptosis in human NTUB1 cells assessed as accumulation at subG1 phase at 40 uM after 48 hrs using propidium iodide staining by flow cytometry; format: functional; in short: as §2
[23] = Cell cycle arrest in human NTUB1 cells assessed as accumulation at G2/M phase at 40 uM after 48 hrs using propidium iodide staining by flow cytometry; format: functional, cell-based; in short: as §2
[24] = Induction of apoptosis in human NTUB1 cells assessed as accumulation at subG1 phase at 20 uM after 48 hrs using propidium iodide staining by flow cytometry; format: functional; in short: as §2
[25] = Cell cycle arrest in human NTUB1 cells assessed as accumulation at G2/M phase at 10 uM after 24 hrs using propidium iodide staining by flow cytometry; format: functional, cell-based; in short: as §2
[26] = Cell cycle arrest in human NTUB1 cells assessed as accumulation at G1 phase at 20 uM after 24 hrs using propidium iodide staining by flow cytometry; format: functional, cell-based; in short: as §2
[27] = Cell cycle arrest in human NTUB1 cells assessed as accumulation at G2/M phase at 40 uM after 24 hrs using propidium iodide staining by flow cytometry; format: functional, cell-based; in short: as §2
NTUB1 [28] = experiment: Increase in intracellular reactive oxygen species level in human NTUB1 cells at 20 uM after 24 hrs in presence of 1 mM N-acetyl-cysteine by DCFH-DA staining; format: functional, cell-based; in short: as §3
NTUB1 [29] = experiment: Increase in intracellular reactive oxygen species level in human NTUB1 cells at 50 uM after 24 hrs by DCFH-DA staining; format: functional, cell-based; in short: as §3
NTUB1 [30] = experiment: Increase in intracellular reactive oxygen species level in human NTUB1 cells at 50 uM after 48 hrs by DCFH-DA staining; format: functional, cell-based; in short: as §3
[31] = Cell cycle arrest in human NTUB1 cells assessed as accumulation at G1 phase at 50 uM after 48 hrs using propidium iodide staining by flow cytometry; format: functional, cell-based; in short: as §2
NTUB1 [32] = experiment: Increase in intracellular reactive oxygen species level in human NTUB1 cells at 50 uM after 24 hrs in presence of 1 mM N-acetyl-cysteine by DCFH-DA staining; format: functional, cell-based; in short: as §3
Tubulin (Homo sapiens) = Tubulin (Homo sapiens) (UniProt P68371+Q9H4B7+P0DPH7+P68366+Q13509+Q71U36+P04350+Q3ZCM7+P07437+P68363+Q9BQE3+Q6PEY2+Q13885+Q9BVA1+Q9BUF5); experiment: Inhibition of tubulin polymerization in human NTUB1 cells assessed as blockade of microtubule assembly at 50 uM by indirect immunofluorescence staining; format: cell-based
In short: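 NTUB1 cells on coverslips were treated for 24 h, then fixed in 2% formaldehyde/PBS for 20 min and in cold methanol (−20 °C) for 3 min. Stained with anti-α-tubulin monoclonal antibody for 3 h at room temperature, then rhodamine-conjugated secondary antibody for 1 h in the dark. Mounted in 80% glycerol/PBS and examined by fluorescence microscopy.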

[33] = Induction of apoptosis in human NTUB1 cells assessed as accumulation at subG1 phase at 50 uM after 24 hrs using propidium iodide staining by flow cytometry; format: functional; in short: as §2
[34] = Cell cycle arrest in human NTUB1 cells assessed as accumulation at G2/M phase at 50 uM after 48 hrs using propidium iodide staining by flow cytometry; format: functional, cell-based; in short: as §2
NTUB1 [35] = experiment: Increase in intracellular reactive oxygen species level in human NTUB1 cells at 50 uM after 48 hrs in presence of 1 mM N-acetyl-cysteine by DCFH-DA staining; format: functional, cell-based; in short: as §3
[36] = Cell cycle arrest in human NTUB1 cells assessed as accumulation at S phase at 50 uM after 48 hrs using propidium iodide staining by flow cytometry; format: functional, cell-based; in short: as §2
[37] = Cell cycle arrest in human NTUB1 cells assessed as accumulation at S phase at 50 uM after 24 hrs using propidium iodide staining by flow cytometry; format: functional, cell-based; in short: as §2
[38] = Cell cycle arrest in human NTUB1 cells assessed as accumulation at G1 phase at 50 uM after 24 hrs using propidium iodide staining by flow cytometry; format: functional, cell-based; in short: as §2
NTUB1 [39] = experiment: Increase in intracellular reactive oxygen species level in human NTUB1 cells at 20 uM after 24 hrs by DCFH-DA staining; format: functional, cell-based; in short: as §3
[40] = Induction of apoptosis in human NTUB1 cells assessed as accumulation at subG1 phase at 50 uM after 48 hrs using propidium iodide staining by flow cytometry; format: functional; in short: as §2
[41] = Cell cycle arrest in human NTUB1 cells assessed as accumulation at G2/M phase at 50 uM after 24 hrs using propidium iodide staining by flow cytometry; format: functional, cell-based; in short: as §2

CC(C)OC(=O)[C@]12CC[C@@H](C)[C@H](C)[C@H]1C1=CC[C@@H]3[C@@]4(C)CC[C@H](O)C(C)(C)[C@@H]4CC[C@@]3(C)[C@]1(C)CC2
Activity (PC-3): Active | Activity [1]: 13.8% | Activity [2]: 52.1% | Activity [3]: 58.1% | Activity [4]: 8.53% | Activity [5]: 1.31% | Activity (NTUB1 [6]): Active | IC50 [7]: 7.97 µM | Activity (NTUB1 [8]): inactive | Activity [9]: 15.8% | Activity (NTUB1 [10]): Active | Activity [11]: 9.18% | Activity (A549): Active | Activity (NTUB1 [12]): Active | Activity [13]: 23.5% | Activity [14]: 23.73% | Activity [15]: 4.53% | Activity [16]: 16.2% | Activity (NTUB1 [17]): Active | Activity [18]: 33.9% | Activity (NTUB1 [19]): Active | Activity [20]: 20.5% | Activity [21]: 31.7% | Activity [22]: 43.81% | Activity [23]: 1.96% | Activity [24]: 6.73% | Activity [25]: 15.3% | Activity [26]: 51% | Activity [27]: 11%

C=C(C)[C@@H]1CC[C@]2(C)[C@H](CC=C3[C@@H]4[C@@H](C)[C@H](C)CC[C@]4(C(=O)O)CC[C@]32C)[C@@]1(C)CCC(=O)O
Activity (NTUB1 [28]): inactive | Activity (PC-3): Active | Activity [2]: 52.2% | Activity (NTUB1 [29]): Active | IC50 [7]: 25.5 µM | Activity (NTUB1 [30]): Active | Activity [9]: 23.7% | Activity [31]: 66.4% | Activity [11]: 10.9% | Activity (A549): Active | Activity (NTUB1 [32]): inactive | Activity [13]: 21.68% | Activity [16]: 16.6% | Activity (NTUB1 [17]): Active | Activity (Tubulin (Homo sapiens)): Active | Activity (NTUB1 [19]): Active | Activity [33]: 25.75% | Activity [34]: 11.1% | Activity [20]: 20.6% | Activity (NTUB1 [35]): Active | Activity [36]: 3.05% | Activity [37]: 6.9% | Activity [38]: 52.2% | Activity (NTUB1 [39]): Active | Activity [40]: 14% | Activity [41]: 13.1% | Activity [24]: 5.12% | Activity [26]: 41.3%
